The target in assay [1] is T1, ATP-citrate synthase (Rattus norvegicus, UniProt P16638).
T1 sequence (P16638 whole entry): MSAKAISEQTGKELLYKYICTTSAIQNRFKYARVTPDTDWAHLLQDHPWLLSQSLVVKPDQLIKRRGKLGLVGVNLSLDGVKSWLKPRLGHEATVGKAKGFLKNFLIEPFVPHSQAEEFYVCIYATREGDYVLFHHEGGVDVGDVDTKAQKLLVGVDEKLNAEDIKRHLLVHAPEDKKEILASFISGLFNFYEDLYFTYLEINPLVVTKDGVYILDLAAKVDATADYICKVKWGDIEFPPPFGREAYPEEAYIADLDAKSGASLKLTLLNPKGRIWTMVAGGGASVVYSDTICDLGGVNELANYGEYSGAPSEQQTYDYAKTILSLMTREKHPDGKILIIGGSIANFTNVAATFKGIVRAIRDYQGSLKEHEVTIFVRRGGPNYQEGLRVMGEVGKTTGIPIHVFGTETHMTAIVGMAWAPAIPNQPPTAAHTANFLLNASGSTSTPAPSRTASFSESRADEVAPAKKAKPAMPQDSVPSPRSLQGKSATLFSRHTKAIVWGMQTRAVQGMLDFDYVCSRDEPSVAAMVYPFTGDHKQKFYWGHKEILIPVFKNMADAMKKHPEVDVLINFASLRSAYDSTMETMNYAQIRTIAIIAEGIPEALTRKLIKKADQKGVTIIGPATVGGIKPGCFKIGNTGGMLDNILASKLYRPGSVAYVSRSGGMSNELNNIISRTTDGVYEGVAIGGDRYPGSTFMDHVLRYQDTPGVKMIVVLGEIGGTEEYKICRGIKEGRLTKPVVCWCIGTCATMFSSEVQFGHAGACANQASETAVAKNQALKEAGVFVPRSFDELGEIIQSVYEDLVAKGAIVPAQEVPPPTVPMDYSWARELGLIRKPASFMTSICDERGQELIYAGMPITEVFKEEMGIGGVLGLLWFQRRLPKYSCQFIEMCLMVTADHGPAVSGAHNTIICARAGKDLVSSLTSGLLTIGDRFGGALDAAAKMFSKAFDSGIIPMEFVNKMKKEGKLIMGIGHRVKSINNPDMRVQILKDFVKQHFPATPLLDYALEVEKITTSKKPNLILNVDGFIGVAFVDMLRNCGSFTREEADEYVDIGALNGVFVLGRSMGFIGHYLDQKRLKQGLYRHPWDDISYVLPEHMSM
Description: Inhibitory activity against rat ATP-citrate lyase activity by the […] dehydrogenase catalyzed reduction of oxaloacetate by NADH. Summed up: (§1)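 Purified rat ACL or recombinant human ACL was assayed by coupling oxaloacetate formation to malate dehydrogenase reduction with NADH. Buffer: Tris 100 mM pH 8.0, MgCl2 10 mM, KCl 10 mM, DTT 10 mM, plus ATP and NADH. CoA was 200 μM, and citrate was added to 100 μM (its Km) to start the reaction. A340 decrease was followed over 20 min. Ki came from fitting v = Vmax/(2 + [I]/Ki), assuming citrate-competitive inhibition.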

Assay [2] has as its target T1, ATP-citrate synthase. Description: Inhibition of recombinant ATP-Citrate Lyase activity as […] dehydrogenase catalyzed reduction of oxaloacetate by NADH. The note with it: in the assay text read “purified rat ATP-Citrate Lyase” for “recombinant ATP-Citrate Lyase”. In short, it runs like this: as §1
Assay [3] has as its target T2, ATP-citrate synthase (Homo sapiens) (UniProt P53396).
T2 sequence (whole entry): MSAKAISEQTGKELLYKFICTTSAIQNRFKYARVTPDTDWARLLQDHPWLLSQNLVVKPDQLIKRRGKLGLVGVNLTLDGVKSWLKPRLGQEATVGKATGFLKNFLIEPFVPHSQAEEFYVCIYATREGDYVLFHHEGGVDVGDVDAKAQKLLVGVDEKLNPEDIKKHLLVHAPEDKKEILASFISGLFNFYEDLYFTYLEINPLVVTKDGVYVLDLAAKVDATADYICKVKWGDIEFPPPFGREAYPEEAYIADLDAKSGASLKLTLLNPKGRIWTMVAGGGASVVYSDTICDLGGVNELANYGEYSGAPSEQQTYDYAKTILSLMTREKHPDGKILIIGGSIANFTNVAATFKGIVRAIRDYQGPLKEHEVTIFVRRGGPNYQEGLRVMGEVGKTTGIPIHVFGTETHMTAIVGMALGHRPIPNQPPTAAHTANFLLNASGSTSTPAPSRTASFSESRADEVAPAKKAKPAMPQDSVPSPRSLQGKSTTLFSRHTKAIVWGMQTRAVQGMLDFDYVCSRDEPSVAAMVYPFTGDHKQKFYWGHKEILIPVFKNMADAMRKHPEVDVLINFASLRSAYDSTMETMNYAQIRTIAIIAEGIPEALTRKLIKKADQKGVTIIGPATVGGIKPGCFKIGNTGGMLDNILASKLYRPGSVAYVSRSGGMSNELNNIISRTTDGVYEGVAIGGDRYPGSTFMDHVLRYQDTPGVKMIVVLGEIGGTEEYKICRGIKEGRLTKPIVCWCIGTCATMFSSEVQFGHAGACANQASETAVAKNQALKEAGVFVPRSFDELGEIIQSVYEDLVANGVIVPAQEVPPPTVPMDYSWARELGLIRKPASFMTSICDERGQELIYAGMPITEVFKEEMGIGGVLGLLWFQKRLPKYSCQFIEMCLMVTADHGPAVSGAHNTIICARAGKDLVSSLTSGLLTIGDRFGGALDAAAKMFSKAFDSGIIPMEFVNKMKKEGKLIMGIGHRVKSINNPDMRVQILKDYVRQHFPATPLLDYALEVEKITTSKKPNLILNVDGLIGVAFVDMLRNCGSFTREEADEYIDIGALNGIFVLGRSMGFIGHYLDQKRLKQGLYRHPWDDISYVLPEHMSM
As to the kind of experiment: (§2) Inhibitory activity against human recombinant ATP-Citrate Lyase activity was measured by the […] dehydrogenase catalyzed reduction of oxaloacetate by NADH. The note with it: concentration not given here. Summed up:
as §1

Assay [4] addresses T3, ATP-citrate synthase (Homo sapiens, UniProt P53396).
T3 sequence (P53396 whole entry): T2 sequence (whole entry)
The description is as §2. Summed up:
as §1

Each structure is given as a SMILES string.

As a reminder, the Ki is the equilibrium dissociation constant of an inhibitor or competing ligand from its target. One may read the inhibition as the share of the control response that was lost under treatment.

In assay [1], `O=C(O)CC(O)(CSCCCCCS(=O)(=O)c1ccc(Cl)cc1Cl)C(=O)O` (stereo unspecified) showed a Ki of 64 µM.

As for `O=C(O)CC(O)(CSCCCCCCc1ccc(F)cc1F)C(=O)O` (stereo unspecified), the Ki in assay [2] turned out to be 270 µM.

For `O=C(O)CC(O)(CSCCCCCCc1ccccc1-c1ccccc1)C(=O)O` (stereo unspecified), the inhibition constant Ki in assay [1] was determined as 18 µM.

As for `O=C(O)CC(O)(CSCCCCCCc1ccc(F)cc1)C(=O)O` (stereo unspecified), the affinity in assay [1], expressed as Ki, was 120 µM.

`O=C(O)CC(O)(CSCCCCNS(=O)(=O)c1ccc(Cl)cc1Cl)C(=O)O` (stereo unspecified): in assay [1], affinity was put at a Ki of 175 µM.

As to `Cc1ccc(CCCCCCSCC(O)(CC(=O)O)C(=O)O)c(C)c1` (stereo unspecified), the Ki in assay [2] stood at 160 µM.

`O=C(O)CC(O)(CSCCCCCCc1ccc(Cl)cc1)C(=O)O` (stereo unspecified) displayed a Ki in assay [1] of 71 µM.

With `O=C(O)CC(O)(CSCCCCCSc1ccc(Cl)cc1Cl)C(=O)O` (stereo unspecified), the affinity in assay [1] corresponds to a Ki of 10 µM.

`O=C(O)CC(O)(CSCCCCCCc1ccccc1Cc1ccccc1)C(=O)O` (stereo unspecified): in assay [2], the Ki is 94 µM.

Compound `O=C(O)CC(O)(CSCCCCCCCCCc1ccc(Cl)cc1Cl)C(=O)O` (stereo unspecified) came in with a Ki in assay [1] of 300 µM.

Turning to `O=C(O)CC(O)(CSCCCCCCCc1ccc(Cl)cc1Cl)C(=O)O` (stereo unspecified), the affinity in assay [1] corresponds to a Ki of 7.2 µM.

Consider `O=C(O)CC(O)(CSCCCCCCc1cccc2ccccc12)C(=O)O` (stereo unspecified), for which, in assay [2], the Ki worked out at 63 µM.

`O=C(O)CC(O)(CSCCCCCCc1ccc(O)cc1)C(=O)O` (stereo unspecified): in assay [1], the Ki came to 420 µM.

In the case of `O=C(O)CC(O)(CSCCCCCCc1ccccc1[N+](=O)[O-])C(=O)O` (stereo unspecified), the Ki in assay [2] turned out to be 75 µM.

In the case of `O=C(O)CC(O)(CSCCCCCCc1ccc(C(=O)O)cc1)C(=O)O` (stereo unspecified), affinity in assay [1] was put at a Ki of 420 µM.

Turning to `O=C(O)CC(O)CSCCCCCCc1ccc(Cl)cc1Cl` (stereo unspecified), the affinity in assay [1] corresponds to a Ki of 88 µM.

In assay [1], `O=C(O)CC(O)(CSCCCC/C=C\c1ccc(Cl)cc1Cl)C(=O)O` (stereo unspecified) registered an inhibition constant Ki of 7.4 µM.

In turn, `O=C(O)CC(O)(CSCCCCCNc1ccc(Cl)cc1Cl)C(=O)O` (stereo unspecified) yielded a Ki in assay [1] of 12 µM.

Consider `O=C(O)CC(O)(CSCCCCCCc1ccccn1)C(=O)O` (stereo unspecified), for which, in assay [3], the inhibition stood at 30%.

Consider `O=C(O)CC(O)(CSCCCCCC(=O)c1ccc(Cl)cc1Cl)C(=O)O` (stereo unspecified), for which, in assay [1], the Ki stood at 130 µM.

Take `O=C(O)CC(O)(CSCCCc1ccc(Cl)cc1Cl)C(=O)O` (stereo unspecified): in assay [2], the Ki worked out at 390 µM.

In assay [1], `O=C(O)CC(CSCCCCC[S+]([O-])c1ccc(Cl)cc1Cl)C(=O)O` (stereo unspecified) displayed a Ki of 131 µM.

With `O=C(O)CC(O)(CSCCCc1ccc2ccccc2c1)C(=O)O` (stereo unspecified), the Ki in assay [4] worked out at 300 µM.

In turn, `O=C(O)CC(O)(CSCCCCCCc1ccccc1Cl)C(=O)O` (stereo unspecified) came in with a Ki in assay [1] of 69 µM.

As to `O=C(O)CC(O)(CCSCCCCCc1ccc(Cl)cc1Cl)C(=O)O` (stereo unspecified), affinity in assay [1] was put at a Ki of 2.9 µM.

On to `O=C(O)CC(O)(CCCCCCCc1ccc(Cl)cc1Cl)C(=O)O` (stereo unspecified), for which the affinity in assay [1] corresponds to a Ki of 10.5 µM.

The values are drawn from ChEMBL document CHEMBL1129688, “ATP-citrate lyase as a target for hypolipidemic intervention. Design and synthesis of 2-substituted butanedioic acids as novel, potent inhibitors of the enzyme” (J Med Chem, 1996).
